Calls of active or inactive are those of the source.

This is an account of results in ChEMBL document CHEMBL4014307, “Diindolylmethane Derivatives: Potent Agonists of the Immunostimulatory Orphan G Protein-Coupled Receptor GPR84” (J Med Chem, 2017).

In assay [1] the target is T1, Free fatty acid receptor 4 (Homo sapiens) (UniProt Q5NUL3).
T1 sequence (whole entry): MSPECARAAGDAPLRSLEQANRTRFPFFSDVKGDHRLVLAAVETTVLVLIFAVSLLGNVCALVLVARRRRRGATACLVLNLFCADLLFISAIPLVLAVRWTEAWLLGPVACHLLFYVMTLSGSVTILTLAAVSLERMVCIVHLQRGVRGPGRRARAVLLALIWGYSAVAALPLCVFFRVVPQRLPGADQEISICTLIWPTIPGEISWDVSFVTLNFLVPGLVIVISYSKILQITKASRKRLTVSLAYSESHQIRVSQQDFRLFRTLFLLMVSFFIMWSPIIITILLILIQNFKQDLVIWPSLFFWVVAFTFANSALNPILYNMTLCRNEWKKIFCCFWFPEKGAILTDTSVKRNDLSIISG
In words: Agonist activity at human FFAR4 expressed in CHO cells assessed as beta-arrestin recruitment at 10 uM after 90 mins by beta-galactosidase complementation assay. Format: cell-based. In a few lines:
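Human FFAR4 in CHO β-galactosidase complementation cells, 30,000 per well, serum-free F12 ~4 h before assay; final DMSO 1 %, compounds 10 µM. Agonist mode: 90 min with agonist, then detection 60 min rt dark; luminescence. 3–4 experiments in duplicate.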

Assay [2] has as its target T2, G-protein coupled receptor 84 (Homo sapiens, UniProt Q9NQS5). In words: Agonist activity at Gi coupled human GPR84 expressed in CHO cells assessed as inhibition of forskolin-induced cAMP accumulation after 15 mins in presence of [3H]-cAMP by radiometric assay. It is filed as functional, cell-based. The method in brief: (§1)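 Forskolin (10 µM) added with or without test compound for 15 min. Cells lysed in hot (90 °C) EDTA/Triton X-100 solution. cAMP measured radiometrically with bovine adrenal binding protein and [³H]cAMP, expressed as % of forskolin-alone response.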

The target in assay [3] is T2, G-protein coupled receptor 84. Briefly: Antagonist activity at Gi coupled human GPR84 expressed in CHO cells assessed as inhibition of decanoic acid-induced receptor activation at 10 uM. It is filed as cell-based.
Assay [4] shares this target. Briefly: Agonist activity at Gi coupled human GPR84 expressed in CHO cells assessed as inhibition of forskolin-induced cAMP accumulation at 10 uM after 15 mins in presence of [3H]-cAMP by radiometric assay relative to decanoic acid. It is filed as functional, cell-based. In a few lines: as §1
The target in assay [5] is Free fatty acid receptor 1 (Homo sapiens, UniProt O14842). In words: Agonist activity at Gq protein coupled human FFAR1 expressed in human 1321N1 cells assessed as induction of intracellular calcium level at 10 uM measured at 1.2 secs time interval by Fluo-4-AM dye based fluorescence assay. It is filed as functional, cell-based. In a few lines: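 1321N1 astrocytoma cells retrovirally expressing human FFAR1, 50,000 per well, loaded 60 min at rt in dark with 3 µM Fluo-4-AM and 0.06 % Pluronic F-127 in HBSS. Compounds at 10 µM final; antagonist mode uses 30 min preincubation before TUG-424 (final 1 µM). Fluorescence at 520 nm (excitation 485 nm), 90 reads at 1.2 s intervals. Normalized to TUG-424 at 10 µM (agonist) or 1 µM (antagonist).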
Sequence of Free fatty acid receptor 1 (O14842 whole entry): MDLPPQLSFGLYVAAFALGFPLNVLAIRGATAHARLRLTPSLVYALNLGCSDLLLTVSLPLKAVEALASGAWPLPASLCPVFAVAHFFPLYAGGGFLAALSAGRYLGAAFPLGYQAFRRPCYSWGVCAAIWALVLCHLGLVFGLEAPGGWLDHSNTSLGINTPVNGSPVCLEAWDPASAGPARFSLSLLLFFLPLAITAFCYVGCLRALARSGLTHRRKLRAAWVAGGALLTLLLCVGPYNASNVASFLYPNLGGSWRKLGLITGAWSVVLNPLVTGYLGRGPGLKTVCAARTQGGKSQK

The target of assay [6] is T1, Free fatty acid receptor 4 (Homo sapiens). In words: Antagonist activity at human FFAR4 expressed in CHO cells assessed as inhibition of TUG-89-induced beta-arrestin recruitment at 10 uM preincubated for 30 mins followed by TUG-89 addition measured after 90 mins by beta-galactosidase complementation assay. Format: cell-based.

T2 sequence (Q9NQS5 whole entry): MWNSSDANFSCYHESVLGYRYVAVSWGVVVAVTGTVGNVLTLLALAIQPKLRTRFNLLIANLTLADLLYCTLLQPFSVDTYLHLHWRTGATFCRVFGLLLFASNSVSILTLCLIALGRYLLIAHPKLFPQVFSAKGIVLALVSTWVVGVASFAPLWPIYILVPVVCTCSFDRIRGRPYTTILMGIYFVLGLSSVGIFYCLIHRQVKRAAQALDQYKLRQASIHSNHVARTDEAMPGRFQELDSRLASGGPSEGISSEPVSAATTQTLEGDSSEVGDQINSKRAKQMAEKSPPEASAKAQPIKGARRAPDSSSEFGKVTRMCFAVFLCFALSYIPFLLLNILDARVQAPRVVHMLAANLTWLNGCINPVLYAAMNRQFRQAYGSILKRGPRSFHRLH

As to `COc1ccc2[nH]cc(/C=C3\C(=O)Nc4ccccc43)c2c1`, the outcome in assay [1] and in assay [5] was inactive. The half-maximal effective concentration (EC50) in assay [2] is more than 10 µM. Moreover, the inhibition result in assay [3] and in assay [6] was “inactive” throughout. Moreover, the Emax in assay [4] was -10%.

As to `O=C1Nc2ccc(F)cc2/C1=C/c1c[nH]c2ccc(F)cc12`, the outcome in assay [1] and in assay [5] was inactive. Further, in assay [2], the EC50 is more than 10 µM. Further, the inhibition result in assay [3] and in assay [6] was “inactive” in each case. The Emax in assay [4] worked out at 5%.

For `N#Cc1ccc2[nH]cc(Cc3c[nH]c4ccc(C#N)cc34)c2c1`, the result in assay [1] and in assay [5] was inactive. Also, the EC50 in assay [2] was not below 10 µM. Also, the inhibition result in assay [3] and in assay [6] was “inactive” in each case. For the same compound, the Emax in assay [4] came to 49%.

For `Clc1ccc(C(c2c[nH]c3ccccc23)c2c[nH]c3ccccc23)cc1`, the result in assay [1] and in assay [5] was inactive. In addition, in assay [2], the half-maximal effective concentration (EC50) is more than 10 µM. Further, the inhibition entry in assay [3] and in assay [6] was “inactive” in each case. The Emax in assay [4] was -4%.

As for `COc1cccc2[nH]cc(Cc3c[nH]c4cccc(OC)c34)c12`, the result in assay [1] and in assay [5] was inactive. Moreover, in assay [2], the EC50 was not below 10 µM. The inhibition result in assay [3] and in assay [6] was “inactive” in each case. Further, in assay [4], the Emax was found to be 47%.

As to `COc1ccc2[nH]cc(CC3C(=O)Nc4ccc(F)cc43)c2c1` (stereo not given), the result in assay [1] and in assay [5] was inactive. For the same compound, the concentration giving a half-maximal response (EC50) in assay [2] was more than 10 µM. In addition, the inhibition entry in assay [3] and in assay [6] was “inactive” each time. Further, the Emax in assay [4] was -10%.

For the compound `COc1ccc2c(Cc3c[nH]c4cc(OC)ccc34)c[nH]c2c1`, the result in assay [1] and in assay [5] was inactive. Further, in assay [2], the EC50 is more than 10 µM. Also, the inhibition entry in assay [3] and in assay [6] was “inactive” each time. In addition, the Emax in assay [4] was determined as 31%.

Take `O=[N+]([O-])c1ccc(C(c2c[nH]c3ccccc23)c2c[nH]c3ccccc23)cc1`: the result in assay [1] and in assay [5] was inactive. Also, the concentration giving a half-maximal response (EC50) in assay [2] was more than 10 µM. Moreover, the inhibition entry in assay [3] and in assay [6] was “inactive” each time. In addition, the Emax in assay [4] stood at 6%.

With `Clc1ccc2[nH]cc(Cc3c[nH]c4ccc(Cl)cc34)c2c1`, the outcome in assay [1] and in assay [5] was inactive. Moreover, in assay [2], the concentration for a half-maximal effect (EC50) was determined as 4.96 µM. Also, the Emax in assay [4] worked out at 86%. Besides, the inhibition entry in assay [6] was “inactive”.

Take `COC(=O)c1ccc2[nH]cc(Cc3c[nH]c4ccc(C(=O)OC)cc34)c2c1`: the outcome in assay [1] and in assay [5] was inactive. Moreover, in assay [2], the EC50 was more than 10 µM. For the same compound, the inhibition entry in assay [3] and in assay [6] was “inactive” each time. In addition, the Emax in assay [4] turned out to be 11%.

In the case of `Clc1cc(Cl)c2c(Cc3c[nH]c4cc(Cl)cc(Cl)c34)c[nH]c2c1`, the result in assay [1] and in assay [5] was inactive. The 50% effective concentration (EC50) in assay [2] is not below 10 µM. Besides, the inhibition result in assay [3] and in assay [6] was “inactive” in each case. The Emax in assay [4] was 51%.

For the compound `c1ccc(COc2ccc3[nH]cc(Cc4c[nH]c5ccc(OCc6ccccc6)cc45)c3c2)cc1`, the result in assay [1] and in assay [5] was inactive. Moreover, the EC50 in assay [2] is more than 10 µM. For the same compound, the inhibition entry in assay [3] and in assay [6] was “inactive” in each case. The Emax in assay [4] turned out to be 36%.

In the case of `COc1ccc2[nH]cc(CC3C(=O)Nc4ccccc43)c2c1` (stereo not given), the result in assay [1] and in assay [5] was inactive. Also, in assay [2], the EC50 is more than 10 µM. The inhibition entry in assay [3] and in assay [6] was “inactive” throughout. Besides, the Emax in assay [4] is -21%.

Turning to `O=[N+]([O-])c1ccc2[nH]cc(Cc3c[nH]c4ccc([N+](=O)[O-])cc34)c2c1`, the outcome in assay [1] and in assay [5] was inactive. For the same compound, the 50% effective concentration (EC50) in assay [2] is more than 10 µM. The inhibition entry in assay [3] and in assay [6] was “inactive” each time. Further, the Emax in assay [4] was determined as 31%.

With `O=C1Nc2ccc(F)cc2C1Cc1c[nH]c2ccc(F)cc12` (stereo not given), the outcome in assay [1] and in assay [5] was inactive. In assay [2], the EC50 was more than 10 µM. The inhibition entry in assay [3] and in assay [6] was “inactive” each time. The Emax in assay [4] came out at 16%.

As to `O=Cc1ccc2[nH]cc(Cc3c[nH]c4ccc(C=O)cc34)c2c1`, the result in assay [1] and in assay [5] was inactive. For the same compound, in assay [2], the EC50 was more than 10 µM. Besides, the inhibition entry in assay [3] and in assay [6] was “inactive” in each case. Also, the Emax in assay [4] is -4%.

On to `O=C1Nc2ccccc2C1=Cc1c[nH]c2ccc(F)cc12`, for which the outcome in assay [1] and in assay [5] was inactive. In assay [2], the concentration for a half-maximal effect (EC50) was more than 10 µM. Besides, the inhibition entry in assay [3] and in assay [6] was “inactive” in each case. Also, the Emax in assay [4] was -1%.

For the compound `Brc1ccc2[nH]cc(Cc3c[nH]c4ccc(Br)cc34)c2c1`, the result in assay [1] and in assay [5] was inactive. Moreover, the EC50 in assay [2] came out at 3.44 µM. Further, in assay [4], the Emax was found to be 106%. The inhibition entry in assay [6] was “inactive”.

In the case of `Fc1ccc(C(c2c[nH]c3ccccc23)c2c[nH]c3ccccc23)cc1`, the result in assay [1] and in assay [5] was inactive. The EC50 in assay [2] was more than 10 µM. Further, the inhibition entry in assay [3] and in assay [6] was “inactive” in each case. Besides, in assay [4], the Emax worked out at 8%.

As to `COC(=O)c1ccc2[nH]cc(Cc3c[nH]c4ccccc34)c2c1`, the result in assay [1] and in assay [5] was inactive. Further, the concentration for a half-maximal effect (EC50) in assay [2] amounted to 10 µM. Besides, the Emax in assay [4] was 57%. In assay [6], the inhibition entry is “inactive”.

With `O=C1Nc2ccccc2C1Cc1ccc2[nH]ccc2c1` (stereo not given), the outcome in assay [1] and in assay [5] was inactive. The EC50 in assay [2] was more than 10 µM. The inhibition result in assay [3] and in assay [6] was “inactive” in each case. Further, the Emax in assay [4] is 7%.

With `Cc1ccc2c(Cc3c[nH]c4cc(C)ccc34)c[nH]c2c1`, the outcome in assay [1] and in assay [5] was inactive. Further, the EC50 in assay [2] was more than 10 µM. For the same compound, the inhibition entry in assay [3] and in assay [6] was “inactive” in each case. The Emax in assay [4] was -22%.

Regarding `Cc1ccccc1C#Cc1ccc(CCC(=O)O)cc1`, the outcome in assay [5] was inactive.
